Screening results as filed in PubChem BioAssay.
Compounds with a hit are over-represented: about 5.3% of the library has one in this group of screens.
Mdm2 MdmX PPI: disrupts the human Mdm2-MdmX interaction; inhibition, % at 8 µM; SaOS-2 split-luciferase Mdm2/MdmX complementation, luminescence; 330,000 tested, 3% active; O15151+Q00987; AID 485346;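 active = inhibition of at least 50% at 8 µM in the primary screen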
Target sequence (O15151 whole entry, looked up): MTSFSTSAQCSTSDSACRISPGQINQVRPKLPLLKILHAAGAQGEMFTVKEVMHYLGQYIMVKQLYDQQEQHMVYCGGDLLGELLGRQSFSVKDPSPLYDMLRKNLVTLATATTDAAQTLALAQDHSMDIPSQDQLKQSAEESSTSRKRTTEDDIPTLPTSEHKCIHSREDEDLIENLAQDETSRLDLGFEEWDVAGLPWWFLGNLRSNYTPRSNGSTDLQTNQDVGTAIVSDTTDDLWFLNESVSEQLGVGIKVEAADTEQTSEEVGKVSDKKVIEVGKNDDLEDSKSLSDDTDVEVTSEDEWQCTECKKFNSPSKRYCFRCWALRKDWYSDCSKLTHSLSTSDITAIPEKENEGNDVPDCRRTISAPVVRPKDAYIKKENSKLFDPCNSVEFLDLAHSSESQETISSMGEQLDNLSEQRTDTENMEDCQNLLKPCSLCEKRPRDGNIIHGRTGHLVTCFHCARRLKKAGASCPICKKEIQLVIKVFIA
Target sequence (Q00987 whole entry, looked up): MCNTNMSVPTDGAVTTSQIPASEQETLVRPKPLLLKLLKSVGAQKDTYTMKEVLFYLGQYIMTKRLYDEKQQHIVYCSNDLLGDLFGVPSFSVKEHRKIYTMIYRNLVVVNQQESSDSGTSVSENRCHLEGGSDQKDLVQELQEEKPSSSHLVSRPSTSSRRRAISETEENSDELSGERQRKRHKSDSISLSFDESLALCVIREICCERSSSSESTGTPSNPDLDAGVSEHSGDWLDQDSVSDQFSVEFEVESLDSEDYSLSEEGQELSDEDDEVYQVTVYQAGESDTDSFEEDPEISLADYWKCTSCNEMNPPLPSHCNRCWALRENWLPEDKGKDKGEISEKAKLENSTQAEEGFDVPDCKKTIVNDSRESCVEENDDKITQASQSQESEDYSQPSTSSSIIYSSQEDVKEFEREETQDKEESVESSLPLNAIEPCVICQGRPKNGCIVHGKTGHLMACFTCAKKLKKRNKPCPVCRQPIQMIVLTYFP
NLRP3 yeast inh: blocks the NALP3 inflammasome reconstituted in yeast; Yeast reconstituted NLRP3/ASC/caspase-1, beta-gal luminescence, 24 h; inhibition, % at 10 µM; 330,000 tested, 0.39% active; AID 2825;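 active = inhibition of 50% or more; inactive = inhibition below 50%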;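 note: plate controls were induced DMSO wells for no effect and uninduced yeast grown without galactose for full effect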
Calb FLC: affects C. albicans growth with fluconazole. C. albicans CaCi-2 (fluconazole-resistant clinical isolate) + fluconazole, Alamar Blue growth, 48 h. growth inhibition, % (no concentration beside the values). 300,000 tested, 0.57% active;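 active = growth inhibition above about 58% in most replicates, limit read from the data, passing the limit was not always enough; inconclusive = exactly half the replicates above a set limit; inactive = most replicates below a set limit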;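 note: all wells also contain fluconazole at 8 µg/ml as a sub-toxic cotreatment; 0% = median of DMSO wells and 100% = median of geldanamycin control wells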
Beta apoptosis: blocks beta cell apoptosis; INS-1E cytokine-induced death, ATP luminescence, 48 h; percent of positive-control rescue, neutral wells zero; protection from apoptosis, % (test concentration not listed); 300,000 tested, 0.8% active; AID 435005;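 active = Every replicate reaches about 75%, or at least half do and their mean reaches it too, limit read from the data; inconclusive = At least half of replicates reach the limit but their mean does not; inactive = Under half of replicates reach the limit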;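 note: 0% = cytokine-treated negative control wells and 100% = positive control rescue; higher means more ATP so stronger rescue from cytokine killing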
CSC inhib: cancer stem cell inhibition | cancer stem cell-like cells viability, luminescence | inhibition, % at 7.5 µM | 300,000 tested, 1.1% active; in the data active = inhibition above about 75%; inconclusive = no clear call, values can overlap the other calls; tested in HMLE shEcad cells
T cruzi inh: blocks replication of Trypanosoma cruzi. T. cruzi beta-gal in NIH3T3, luminescence, 90 h. inhibition, % (no concentration beside the values). 300,000 tested, 1.4% active;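 active = mean inhibition across valid replicates above about 55%, limit read from the data; inconclusive = mean below that limit but half or more replicates reach it; inactive = mean below it, under half of replicates reach it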;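 note: signal also drops with host cell toxicity which is not excluded here; 0% = plate median of DMSO wells and 100% = zero luminescence signal; higher percent means less beta-gal luminescence so fewer parasites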
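System: NIH/3T3 fibroblasts plus reporter T. cruzi. Medium: DMEM plus 2% FBS. Probe or stimulus: 5000 reporter trypomastigotes per well. Compound: single 50 nL compound addition per well in DMSO. Incubation: co-culture of at least 90 h after 3 h attachment. Detection: GalScreen β-gal luminescence, detergent lysis, 60 min. Evaluation: parasite load inhibition, %.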
Active calls of the source: *; ? = inconclusive; . = no result shown.

SMILES	Mdm2 MdmX PPI	NLRP3 yeast inh	Calb FLC	Beta apoptosis	CSC inhib	T cruzi inh
C/C(CC(=O)Nc1cc(C)ccn1)=N\NC(=O)c1cccc(C)c1	3	13	-9	-21	-5	5
CCOc1ccc(/C=C/C(=O)c2ccccc2)cc1OC	10	17	18	2	23	-4
COc1ccc(-c2cc(C(=O)OCC(=O)c3ccc(C)c([N+](=O)[O-])c3)c3ccccc3n2)cc1	19	1	3	-3	11	8
CCOCCCNC(=S)NCCNc1nc2c(C)cccc2cc1C#N	6	17	-11	.	.	55*
O=C(c1csc2c1CCCC2)N1CCN(c2ccc(F)cc2)CC1	-11	-15	7	-26	-4	-5
Cc1nn2c(-c3ccc(Cl)cc3Cl)nnc2s1	-24	17	-2	0	8	-9
O=C(COc1ccc(F)cc1Cl)Nc1cc(S(=O)(=O)N2CCOCC2)ccc1N1CCCCC1	43	14	-6	3	-1	63*
C#Cc1cccc(C(=O)NC2CCCN(C3Cc4ccccc4C3)C2)c1 (configuration not stated)	-3	21	4	2	-9	41
CCn1c(O)c(C2=c3ccccc3=NC2=O)c2cc(Br)ccc21	31	29	0	-11	23	61*
O=C(O)C1C2CCC(O2)C1C(=O)NCCC1=CCCCC1 (configuration not stated)	10	11	5	-2	-2	-13
Cc1cc(/C=C2/SC(=S)N(c3cccc(Cl)c3)C2=O)c(C)n1-c1cccnc1	7	19	1	125*	.	21
COc1ccc(OC)c(N/C(C)=C/C(=O)c2ccccc2)c1	-129	38	-9	2	29	56*
COc1cccc(C2CC(c3ccc(NS(C)(=O)=O)cc3)=NN2C(=O)c2ccccc2)c1OC (configuration not stated)	5	26	103*	4	10	2
COc1ccc(-c2c(C#N)c(N)nc3c2CCC3)cc1	29	32	4	-7	.	19
O=C1C=C(c2ccc(Cl)c(C(F)(F)F)c2)C[C@@H](c2ccc3c(c2)OCO3)C1	18	13	.	-3	110*	.
COc1ccc(Cn2c(O)c(/C=N/NC(=O)c3cccnc3)c3ccccc3c2=O)cc1	.	.	103*	.	.	10
Cn1nc([N+](=O)[O-])nc1Oc1ccc(C(C)(C)C)cc1	-14	13	-28	-2	-1	64*
O=C(c1ccco1)c1coc2c1cc(O)c1ccccc12	-17	29	31	100*	52	-18
COc1ccc(N=Nc2n(C)c3ccccc3[n+]2C)cc1	.	.	-40	.	.	64*
NC(=O)Cn1nnc(-c2ccc(NC(=O)c3ccc(F)cc3)cc2)n1	-74	16	-1	-4	2	-5
O=C(CCC(=O)OCCCC(F)(F)C(F)(F)F)NC1CCCCC1	3	3	2	-8	-4	-19
CC(C)N1C(=O)/C(=C\c2nc3ccccc3c(=O)n2-c2ccccc2)c2ccccc21	.	.	-5	4	75*	71*
Cc1ccc(-c2csc(N3CCC(NS(=O)(=O)c4ccc5c(c4)OCCO5)CC3)n2)cc1	29	8	8	97*	-24	20
Cc1ccc(S(=O)(=O)NCc2ccc3c(c2)cc(C)n3C)cc1	16	23	-2	4	-7	64*
Brc1cc2ccccc2[n+](Cc2ccccc2)c1	31	17	-8	-3	-5	11
SMILES	Mdm2 MdmX PPI	NLRP3 yeast inh	Calb FLC	Beta apoptosis	CSC inhib	T cruzi inh
CC(=O)c1ccc(NS(=O)(=O)c2ccc(N)cc2)cc1	2	1	-4	-1	0	0
CC(C)COc1ccc(C(=O)Nc2scc(-c3ccc(Cl)cc3Cl)c2C(N)=O)cc1	31	-21	?	25	44	55*
Cc1[nH]c2ccccc2c1/C=N/Nc1ccccc1[N+](=O)[O-]	24	9	-5	17	77*	62*
CCOC(=O)c1sc(NC(=O)CN2C(=O)NC3(CC(C)CC(C)(C)C3)C2=O)cc1C (configuration not stated)	11	11	6	1	43	59*
Cc1ccccc1NC(=S)Nc1cccc2cnccc12	5	13	-4	129*	13	-8
O=C1C=C(c2cccc(Cl)c2)C[C@@H](c2ccc3c(c2)OCO3)C1	3	13	.	0	34	.
O=C(COc1ccccc1)Nc1c(Cl)ccc2nsnc12	18	20	-3	4	-9	-2
O=C(Cc1ccccc1F)Nc1ccccc1-c1ccccc1	-23	-1	26	-4	22	-1
Cc1ccc(CNC(=O)CSCc2cccc(F)c2)cc1	10	29	94*	-4	-12	-9
CCOC(=O)c1nc(Nc2cc(C)cc(C)c2)c2ccccc2n1	20	10	5	26	-4	56*
COc1ccc(NC(=O)CN(C)C(=O)c2ccc(N3CCCCC3)c([N+](=O)[O-])c2)cc1	13	13	-5	3	1	8
O=C(NC1CCCCC1)C(c1cccnc1)N(C(=O)CCl)c1ccc(F)cc1 (configuration not stated)	.	.	-9	-5	99*	6
COC(C[C@H](O)C[C@H](O)[C@H](C)OCc1ccccc1)OC	12	7	.	1	-8	.
COc1ccc(CNc2ncnc3sccc23)cc1	28	36	-11	75*	2	-31
CC(=O)c1sc(NC(=O)CCS(=O)(=O)c2ccccc2)nc1C	26	27	86*	-39	-9	20
Cc1[nH]n(-c2ccccc2)c(=S)c1C=Nc1cccc([N+](=O)[O-])c1	-9	22	2	-7	-11	-10
Cn1c(=O)c2c(nc3n2CC(COc2ccc(Cl)cc2)O3)n(C)c1=O (configuration not stated)	2	12	-25	-6	-3	11
O=c1[nH]cnc2c1ncn2[C@@H]1O[C@H](CO)[C@@H](O)[C@H]1O	8	16	.	.	.	-25
CCc1nnc(SCC(=O)NC2CCCCC2)nc1CC	-29	21	-4	-3	.	4
CCOC(=O)CSc1nc(C)cc(C)c1C#N	12	-9	-11	3	-16	-11
CCOC(=O)c1cnc(SC)nc1Oc1cccc(NS(=O)(=O)c2ccccc2)c1	23	12	-2	17	15	56*
